pIC50, pKi: −log10 of the molar value.
Experiments:
[1] = target: T1, Amine oxidase [flavin-containing] B (Homo sapiens, UniProt P27338); experiment: Inhibition of recombinant human MAOB expressed in baculovirus infected BTI insect cell microsomes at 10 uM using MMTP as substrate preincubated for 5 mins followed by substrate addition by spectrophotometric analysis
T1 sequence (P27338 whole entry): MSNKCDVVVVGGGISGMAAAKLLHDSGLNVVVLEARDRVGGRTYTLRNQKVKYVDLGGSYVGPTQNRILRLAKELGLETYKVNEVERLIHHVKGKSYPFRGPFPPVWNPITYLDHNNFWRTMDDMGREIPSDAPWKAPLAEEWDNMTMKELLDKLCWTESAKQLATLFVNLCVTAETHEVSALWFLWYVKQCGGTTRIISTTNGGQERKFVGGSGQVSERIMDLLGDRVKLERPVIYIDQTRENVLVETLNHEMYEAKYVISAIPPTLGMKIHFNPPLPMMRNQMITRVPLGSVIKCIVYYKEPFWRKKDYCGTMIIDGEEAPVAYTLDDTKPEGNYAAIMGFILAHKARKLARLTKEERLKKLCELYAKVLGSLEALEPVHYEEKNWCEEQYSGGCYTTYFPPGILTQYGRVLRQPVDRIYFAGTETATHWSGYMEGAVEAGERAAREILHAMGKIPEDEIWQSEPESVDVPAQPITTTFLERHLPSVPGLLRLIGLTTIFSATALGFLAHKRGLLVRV
Procedure, shortened: (§1)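 Insect-cell microsomes carrying recombinant human enzyme (25 µg per assay) in 0.1 M potassium phosphate. Incubated with inhibitor at 10 µM final (DMSO 3.3% v/v final) for 5 min at 37 °C. Started with MMTP at 0.15 mM. Absorbance increase followed at 420 nm at 37 °C, with v0 from ε 25000 M-1 cm-1. Activity given as a ratio to a DMSO-only control (100%).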

[2] = target: T2, Amine oxidase [flavin-containing] A (Homo sapiens, UniProt P21397); experiment: Inhibition of recombinant human MAOA expressed in baculovirus infected BTI insect cell microsomes at 10 uM using MMTP as substrate preincubated for 5 mins followed by substrate addition by spectrophotometric analysis; procedure, shortened: as §1
T2 sequence (P21397 whole entry): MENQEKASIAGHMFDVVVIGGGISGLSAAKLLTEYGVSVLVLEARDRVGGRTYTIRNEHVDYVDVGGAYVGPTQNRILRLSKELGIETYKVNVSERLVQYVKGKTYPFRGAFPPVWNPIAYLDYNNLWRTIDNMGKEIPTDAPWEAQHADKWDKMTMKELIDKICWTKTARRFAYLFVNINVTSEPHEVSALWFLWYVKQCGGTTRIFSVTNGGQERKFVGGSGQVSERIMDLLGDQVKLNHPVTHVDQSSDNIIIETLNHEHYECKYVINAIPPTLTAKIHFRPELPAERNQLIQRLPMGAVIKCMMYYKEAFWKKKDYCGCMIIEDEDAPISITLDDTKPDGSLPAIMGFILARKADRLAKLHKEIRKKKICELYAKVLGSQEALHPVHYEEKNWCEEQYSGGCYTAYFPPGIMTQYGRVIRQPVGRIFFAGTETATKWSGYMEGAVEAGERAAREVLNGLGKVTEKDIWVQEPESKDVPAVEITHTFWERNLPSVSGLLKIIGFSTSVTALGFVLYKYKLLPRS

[3] = target: T1, Amine oxidase [flavin-containing] B; experiment: Inhibition of recombinant human MAOB expressed in baculovirus infected BTI insect cell microsomes using MMTP as substrate preincubated for 5 mins followed by substrate addition by spectrophotometric analysis
Procedure, shortened: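 MAO-B in insect-cell microsomes, 25 µg in 0.1 M potassium phosphate with 3.3% v/v DMSO final. Preincubated with inhibitor for 5 min at 37 °C, then MMTP added at 0.15 mM. Absorbance read at 420 nm at 37 °C. Remaining activity relative to the DMSO control was fitted against log10[I] to a dose-response curve for IC50. Mean ± SEM of two experiments.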

[4] = target: T1, Amine oxidase [flavin-containing] B; experiment: Competitive inhibition of human MAOB overexpressed in Pichia pastoris using MMTP as substrate preincubated for 5 mins followed by substrate addition by UV/vis spectrophotometric analysis
Procedure, shortened: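 Purified recombinant human MAO-B in reaction buffer containing 0.25% v/v reduced Triton X-100. MMTP assay read at 420 nm in quartz cuvettes under aerobic conditions at 25 °C. MMTP was varied from 0.07 to 2.00 mM and inhibitor from 3 to 40 µM. Apparent kcat (v0/[E]) was plotted against substrate and fitted to competitive, uncompetitive and noncompetitive models to give Ki.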

[5] = target: T1, Amine oxidase [flavin-containing] B; experiment: Time-dependent inhibition of recombinant human MAOB expressed in baculovirus infected BTI insect cell microsomes at IC50 using MMTP as substrate preincubated for 5 mins followed by substrate addition measured after 5 to 60 mins by spectrophotometric analysis
Procedure, shortened: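 Microsomal human MAO-B was preincubated with inhibitor at 0.55 µM final for 5, 15, 30 or 60 min. Residual activity was then measured in the MMTP assay (420 nm, 37 °C). Rates expressed as apparent kcat (min-1); SEM from two replicates.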

| SMILES | inhibition at 10 µM [1] [%] | inhibition at 10 µM [2] [%] | pIC50 [3] | pKi [4] | TDI [5] |
| --- | --- | --- | --- | --- | --- |
| O=C(/C=C/c1cccc2c1OCO2)c1cccc(C(F)(F)F)c1 | 96 | 16 | 6.26 | 6.11 | Not Active |
| CSc1ccc(C(=O)/C=C/c2cccc3c2OCO3)cc1 | 86 | 0 | 6.02 | 6.26 | – |
| CS(=O)(=O)c1ccc(C(=O)/C=C/c2cccc3c2OCO3)cc1 | 93 | 0 | 6.00 | 6.14 | – |
| O=C(/C=C/c1cccc2c1OCO2)c1ccccc1C(F)(F)F | 7 | – | – | – | – |
| COc1cccc(/C=C/C(=O)c2ccc(S(C)(=O)=O)cc2)c1OC | 90 | 0 | 5.71 | 5.94 | – |

Continued, values first:

| inhibition at 10 µM [1] [%] | inhibition at 10 µM [2] [%] | pIC50 [3] | pKi [4] | TDI [5] | SMILES |
| --- | --- | --- | --- | --- | --- |
| 88 | 0 | 5.82 | 5.63 | – | O=C(/C=C/c1cccc2c1OCO2)c1cccc(OC(F)(F)F)c1 |
| 41 | 0 | – | – | – | COc1cccc(/C=C/C(=O)c2cccc(OC(F)(F)F)c2)c1OC |
| 27 | 0 | – | – | – | COc1cccc(/C=C/C(=O)c2ccccc2C(F)(F)F)c1OC |
| 63 | 0 | 5.35 | – | – | COc1cccc(/C=C/C(=O)c2cccc(C(F)(F)F)c2)c1OC |
| 36 | 0 | – | – | – | COc1cccc(/C=C/C(=O)c2ccc(SC)cc2)c1OC |

Reference: ChEMBL document CHEMBL3779824, “Design and synthesis of novel chalcones as potent selective monoamine oxidase-B inhibitors” (Eur J Med Chem, 2016)
